The values below come from ChEMBL document CHEMBL4513216, “Probing the Open Global Health Chemical Diversity Library for Multistage-Active Starting Points for Next-Generation Antimalarials” (ACS Infect Dis, 2020).

The data set is described as follows: Toxicity liver stage against HepG2, at 10uM. Conditions: human, HepG2-A16-CD81EGFP cells; read-out: INHIBITION
Type of data set: cell-based. Details: test concentration 10 uM, cell line HepG2-A16-CD81EGFP. In outline:
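Uninfected HepG2-A16-CD81EGFP cells, 3 × 10^3 per well, 1536-well, plated on prespotted compound at 10 μM final, parasite-free screening media added to match infected plates; puromycin 10 μM positive, DMSO 0.5% negative; run in parallel with 48 h PbLuc assay at 37 °C, 5% CO2; viability by CellTiter-Glo luminescence, normalized to controls.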

In the case of `Cc1ccc(C(O)CNC(=O)NCc2csc(C)n2)cc1` (stereo not given), the cytotoxicity at 10 µM was -5.13%. Take `CC(C)(C)N1CC(C(=O)NCc2cn3cccnc3n2)CC1=O` (stereo not given): the cytotoxicity at 10 µM was -0.591%. With `O=C(NC1CC1)[C@H]1C[C@@H]2CCN(Cc3ccc4c(c3)OCO4)C[C@@H]2O1`, the cytotoxicity at 10 µM stood at 0.782%. On to `CCOC(=O)CN(C)Cc1cnc(C)s1`, for which the cytotoxicity at 10 µM was 20.2%. On to `CC(=O)N1CCCC1c1cccc(Cc2ccccc2F)n1` (stereo not given), for which the cytotoxicity at 10 µM was -1.44%. For the compound `CCOc1ncccc1Cn1cc(-c2nccn2C)nn1`, the cytotoxicity at 10 µM is -1.38%. Regarding `CSc1nc(C)cc(N2CCC(c3ncc[nH]3)CC2)n1`, the cytotoxicity at 10 µM is -10.6%.

Consider `CC(C)(C)n1ncc2c1NC(=O)CC2c1ccc(OCC(N)=O)cc1` (stereo not given), for which the cytotoxicity at 10 µM worked out at 20.6%.

Turning to `CC(=O)NC[C@@H]1C=C(C)[C@H](CC(=O)NCCN(C)C)C[C@H]1C(C)C`, the cytotoxicity at 10 µM was 0.939%. `Clc1ccccc1-c1nnc(CN2CCCC2Cn2cncn2)o1` (stereo not given): the cytotoxicity at 10 µM was -9.03%.

As for `O=c1ccc(-n2ccnc2)nn1CCNS(=O)(=O)c1ccccc1Cl`, the cytotoxicity at 10 µM is -0.947%. In the case of `Cc1c[nH]c(C2CCCN(Cc3ccccc3C(=O)O)C2)n1` (stereo not given) it was -3.3%; in that of `O=C(O)c1ccc(S(=O)(=O)Nc2ccccc2F)c(F)c1`, 5.51%; in that of `Cc1c(C(=O)N2CCC3(CCCN(CC4CC4)C3=O)C2)ccn1C` (stereo not given), -3.92%. Regarding `c1cc(CNc2ccc(-c3nc(C4CC4)no3)cn2)no1`, the cytotoxicity at 10 µM came out at 1.79%.

Turning to `Cc1noc(C)c1-c1nc(C2CCCN(C(=O)C(C)C)C2)ccc1CO` (stereo not given), the cytotoxicity at 10 µM was found to be 0.983%.

Consider `COC(=O)NCC(=O)NC1CC(C)(C)Cc2oc(C)cc21` (stereo not given), for which the cytotoxicity at 10 µM was -20.8%.

As to `CCOc1cccc(CNc2cncc(-n3cccn3)n2)c1`, the cytotoxicity at 10 µM is -0.363%. Consider `Cn1ccnc1SCCNc1nccc(C(F)(F)F)n1`, for which the cytotoxicity at 10 µM was -51%. With `COCCN1C(=O)C[C@H]2[C@H]1CCN2Cc1ccccc1`, the cytotoxicity at 10 µM was -71.5%. On to `CCCN(CC)C(=O)c1ncn2c1CN(C)S(=O)(=O)c1ccccc1-2`, for which the cytotoxicity at 10 µM is -152%. On to `Cc1cnn(CC2CN(c3cnc4ccccc4n3)CCO2)c1` (stereo not given), for which the cytotoxicity at 10 µM was 2.02%. For the compound `Cc1cc(-n2nc(C)nc2-c2cn(CCN)nn2)ccn1`, the cytotoxicity at 10 µM is 7.55%. In the case of `CC(C)N[C@@H]1CO[C@H](CNC(=O)c2cccs2)[C@H]1O` it was -3.65%. Regarding `Cc1cccn2cc(CN3CCCC(O)C3)nc12` (stereo not given), the cytotoxicity at 10 µM was 2.25%. As to `COC(=O)c1ccc(CN2CCN(Cc3nc(C)no3)CC2)s1`, the cytotoxicity at 10 µM came to 4.07%. In the case of `CCOc1ncccc1NC(=O)c1cc2c(s1)CCC2` it was -15%; in that of `NC(=O)C(NCCc1ccc(Cl)s1)c1ccccc1` (stereo not given), 6.13%; in that of `CC(=O)Nc1nc(C2CCN(CC(N)=O)CC2)cs1`, -2.76%. For `Cc1noc(C)c1CN1CCn2cc(CNC(=O)C3CCC3)nc2C1`, the cytotoxicity at 10 µM amounted to 5.28%. As to `Cc1cccc(NC(=O)c2ccc(-n3cncn3)nn2)n1`, the cytotoxicity at 10 µM is -0.895%.

Take `Cc1cnn(CCNC(C)C(=O)NCCc2cccs2)c1` (stereo not given): the cytotoxicity at 10 µM was -9.38%. As for `c1cnc(N2C[C@H]3CCN(CC4CC4)C[C@H]3C2)cn1`, the cytotoxicity at 10 µM was -108%. As to `CO[C@@H]1CCN(C(=O)Cc2ccc(F)cc2)[C@@H]1Cc1cccnc1`, the cytotoxicity at 10 µM was determined as 10.1%. For the compound `O=C(c1ccccn1)N1C[C@H]2CC[C@@H](C1)N(C(=O)Cc1cccs1)C2`, the cytotoxicity at 10 µM is -1.13%. In the case of `COCCC(=O)NCCc1nc2cc(-c3ccc(OC)cc3)ncn2n1`, the cytotoxicity at 10 µM came out at 10.5%. For `Cc1cc(CN2CCc3nc(C(C)C)nc(O)c3CC2)c(C)s1`, the cytotoxicity at 10 µM is -0.782%. Consider `CC(C)(C)c1noc(CCCC(=O)NCC2CCS(=O)(=O)C2)n1` (stereo not given), for which the cytotoxicity at 10 µM is -15.4%. For `N[C@@H]1CCN(Cc2cc(-c3ccccc3OC(F)(F)F)no2)C[C@H]1O`, the cytotoxicity at 10 µM was determined as 2.42%.

On to `CCOCc1ccccc1CNc1ccc2nncn2n1`, for which the cytotoxicity at 10 µM came to 0.84%. Take `CC(C)(O)c1cn(C[C@H]2C[C@@H]3CCN2C[C@@H]3C(=O)N2CCOCC2)nn1`: the cytotoxicity at 10 µM is 3.49%. Regarding `CS(=O)(=O)N1CCO[C@@H]2CN(C(=O)Cc3cccs3)CC[C@@H]2C1`, the cytotoxicity at 10 µM was -108%. In the case of `CC[C@@]1(O)CCN(C(=O)c2ccc(CN3CCCCCC3)cc2)C[C@H]1O` it was 8.44%; in that of `COc1cccc2cc(CNC(=O)N3CCCC(O)C3)oc12` (stereo not given), -8.8%; in that of `O=C1CCCc2[nH]c(=O)c(C(=O)N(Cc3ccsc3)C3CC3)cc21`, -10.8%. With `C(=C\c1ccc(CN2CCCC2)cn1)/c1ccccc1`, the cytotoxicity at 10 µM amounted to 9.81%. As to `Cc1cnn(CCNCC(O)COc2ccc(C#N)cc2)c1` (stereo not given), the cytotoxicity at 10 µM was -11.9%. For the compound `Cc1nn(C)c(C)c1C1CCCN1Cc1nc(-c2ccco2)oc1C` (stereo not given), the cytotoxicity at 10 µM is -4.27%. Take `Cc1cccc(CN2CC[C@@H]3[C@@H]2CCN3Cc2cccs2)n1`: the cytotoxicity at 10 µM is -117%. With `Cc1ccc(C(=O)N2C[C@@H]3CCCO[C@@H]3[C@H](N(C)Cc3ccco3)C2)o1`, the cytotoxicity at 10 µM turned out to be 5.51%. Regarding `CN1N=C(C(=O)N2CCCC(CCc3cccc(F)c3)C2)CCC1=O` (stereo not given), the cytotoxicity at 10 µM is -3.42%. Consider `CO[C@H]1COCCN(C(=O)c2ccc(F)cc2)C1`, for which the cytotoxicity at 10 µM is 0.287%. Consider `COCc1ncn(Cc2nc(-c3ccc(OC)cc3F)oc2C)n1`, for which the cytotoxicity at 10 µM is -92.7%. Take `c1cn(Cc2ccc(N3CCCN(C4CCCC4)CC3)nc2)cn1`: the cytotoxicity at 10 µM turned out to be 12%. In the case of `COc1cccc(CN2C[C@@H]3COC[C@]3(CN3CCOCC3)C2)c1` it was -80.6%; in that of `Cc1cc(C)c(CNC(=O)C(C)Oc2cccc(C#N)c2)c(=O)[nH]1` (stereo not given), 7.42%. For the compound `Cc1cc2c(=O)n3c(nc2s1)CCN(Cc1[nH]cnc1C)CC3`, the cytotoxicity at 10 µM is -9.9%.

On to `CCC(=O)N1CCC(c2nnc(Cn3cccn3)n2C2CC2)CC1`, for which the cytotoxicity at 10 µM was -12.6%. On to `CC(C)n1nnc(CC(=O)NCC2(c3ccccc3F)CCOCC2)n1`, for which the cytotoxicity at 10 µM turned out to be 2.35%.

Regarding `O=C(NCC1CCCO1)c1cc(COc2ccccc2F)[nH]n1` (stereo not given), the cytotoxicity at 10 µM stood at 10.8%. Take `CCc1nc(CN2CCCN(c3nccs3)CC2)no1`: the cytotoxicity at 10 µM is -6.44%. As to `CCCOCC1CCN(C(=O)c2cnc(-c3csc(C)n3)nc2O)C1` (stereo not given), the cytotoxicity at 10 µM is 5.25%. `Cc1ccc(-c2cnnc(NCC3CCOCC3)n2)o1`: the cytotoxicity at 10 µM is -3.64%. In the case of `CC(C)c1cc(C(=O)N(c2ccc(F)cn2)C2CCOCC2)on1` it was -9.01%; in that of `CN(C)S(=O)(=O)N1C[C@H]2CC[C@@H](C1)N(CCC(=O)NCc1ccco1)C2`, -6.74%; in that of `Cc1cc(Br)oc1C(=O)N1CCCN(CC(N)=O)CC1`, 0.71%.

Consider `c1cnn(CCCO[C@@H]2CN(C3CCOCC3)[C@@H]3CCCO[C@@H]32)c1`, for which the cytotoxicity at 10 µM was 4.56%.

Turning to `COCCN1CCC(c2nc3c([nH]2)CC(C)(C)CNC3=O)CC1`, the cytotoxicity at 10 µM is -3.13%. For `Cc1nc(C)n(CC2CCCN2Cc2cc(C)on2)n1` (stereo not given), the cytotoxicity at 10 µM was 4.04%. On to `CCc1cnc(CCNC(C)CC(=O)Nc2cccc(C)c2C)s1` (stereo not given), for which the cytotoxicity at 10 µM was determined as 6.69%. As for `NCCc1c(-c2ccc(F)cc2)[nH][nH]c1=O`, the cytotoxicity at 10 µM was -1.3%. Take `O[C@@H]1CC(CNCc2ccccn2)(COc2cccnc2)C[C@@H]1O` (stereo not given in full): the cytotoxicity at 10 µM was -10.3%. As to `CNc1cc(C2CCCN2C(=O)c2ccc(=O)[nH]n2)ccn1` (stereo not given), the cytotoxicity at 10 µM is -5.04%. On to `Cc1cnn(CC2CCCN2C(=O)c2csc(C(C)C)n2)c1` (stereo not given), for which the cytotoxicity at 10 µM turned out to be 4.89%. As for `O=C(NCc1cc[nH]n1)NCC(c1ccco1)N1CCCC1` (stereo not given), the cytotoxicity at 10 µM came out at 13.6%. Turning to `c1cc(COC[C@@]23CCC[C@@H]2CN(C2CCOCC2)C3)ccn1`, the cytotoxicity at 10 µM is 8.44%. Regarding `CN(CC(=O)N1CCC(Cc2cccc(C(N)=O)c2)C1)C1CCCC1` (stereo not given), the cytotoxicity at 10 µM was -7.92%. For the compound `O=C(c1ccc(C2CCCN2)s1)N1CCN(C(=O)N2CCOCC2)CC1` (stereo not given), the cytotoxicity at 10 µM was found to be 0.106%. As to `COc1cc(Cl)c(NC(=O)c2cc3c([nH]c2=O)CCCC3=O)cc1OC`, the cytotoxicity at 10 µM was -5.21%.

Turning to `FC(F)(F)c1ccnc(N2CCCCCC2)c1`, the cytotoxicity at 10 µM is 3.02%.

`CCCn1cc(NC(=O)c2ccc(N(C)CC)cc2)ccc1=O`: the cytotoxicity at 10 µM was -0.704%.

`Cc1nsc2ncc(C(=O)N3CCCC3c3cnn(C)c3)cc12` (stereo not given): the cytotoxicity at 10 µM was -1.8%. As to `C=C(C)COc1cccc(C(=O)N(C)Cc2cc(CC)no2)c1`, the cytotoxicity at 10 µM was -3.42%.

Regarding `O=C(NCCCn1cncn1)c1ccc(-c2ccccc2)[nH]c1=O`, the cytotoxicity at 10 µM was -4.86%. For `O=C(c1cc2ccccc2[nH]1)N1CCC(Nc2cccnn2)CC1`, the cytotoxicity at 10 µM is -16.9%. Consider `Cc1nc(-c2nnc[nH]2)sc1C(=O)N1CCCC1c1ccsc1` (stereo not given), for which the cytotoxicity at 10 µM was -3.34%. For the compound `CN1CCCC1CNC(=O)CCCOc1cccc(F)c1` (stereo not given), the cytotoxicity at 10 µM was -9.54%.

Consider `O=C(NCc1ccccn1)[C@]12COC[C@H]1CN(C1CCC1)C2`, for which the cytotoxicity at 10 µM is -6.82%. `O=C(N1CCCC1)N1CCC(c2nccn2Cc2cscn2)CC1`: the cytotoxicity at 10 µM is 4.8%. Take `c1cc(N2CCC3(COCc4cnc(NCC5CC5)nc43)C2)ncn1` (stereo not given): the cytotoxicity at 10 µM came out at 6.27%. In the case of `CCNC(=O)CN1CCC(OCC2CCCO2)CC1` (stereo not given) it was -3.78%.

In the case of `CNC(=O)[C@@H]1C[C@H](N)CN1S(=O)(=O)c1cc(Cl)c(Cl)s1`, the cytotoxicity at 10 µM came to 1.27%.

For `NCCn1cc(C(=O)N2CCCCCC2c2ccco2)nn1` (stereo not given), the cytotoxicity at 10 µM is -4.94%.

With `c1ccc2c(c1)nc1n2[C@@H](CNCc2nccs2)COC1`, the cytotoxicity at 10 µM is -1.4%.

`CNC(=O)[C@@H]1[C@H]2CN(Cc3ccoc3)CCN2C[C@H]1c1ccccc1`: the cytotoxicity at 10 µM came out at 4.06%.
